Data set [1] relates to Staphylococcus aureus. Kind of data set: Tested for antibacterial activity against Staphylococcus aureus. It is filed as functional.
In a further data set the test system is Pseudomonas aeruginosa. Kind of data set: Minimum concentration required to inhibit Pseudomonas aeruginosa ATCC 27853. It is filed as functional. Put shortly:
(§1)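 Broth doubling-dilution MIC in Mueller Hinton broth against ATCC quality-control strains, incubated 24 h at 37 °C in ambient air. Poorly water-soluble compounds were dissolved in minimal DMSO. Values are in µg/mL.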

Data set [2] has as its system Enterococcus faecalis. Kind of data set: Minimum concentration required to inhibit Enterococcus faecalis ATCC 29212. It is filed as functional. The essentials:
as §1

Data set [3] can be described thus: (§2) Half life (t1/2) was determined. It is filed as functional. The essentials:
(§3)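 Hydrolytic stability: compound from a 0.1 mg/mL ethanol stock was spiked into 10 mM phosphate buffer, pH 6, and held at 60 °C (±0.2 °C). Periodic HPLC or LC-MS/MS analysis was run, and k_obs came from linear regression of peak integration (n = 3). Selected compounds were also tested in diluted (1:4) agar at 37 °C.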

The next data set has as its system Escherichia coli. Kind of data set: Minimum concentration required to inhibit Escherichia coli ATCC 25922. The class given is functional. Put shortly: as §1
Data set [4] deals with Staphylococcus aureus. Kind of data set: Minimum concentration required to inhibit Staphylococcus aureus ATCC 25923. The class given is functional. The essentials:
as §1

The subject of data set [5] is Human alphaherpesvirus 1. Put plainly: Tested for antiviral activity against HSV-1 at a concentration of 12.5 ug/mL after 2 hr of treatment at 37 degrees C. The class given is functional, herpes simplex virus. Put shortly:
(§4)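 HSV-1 strain MacIntyre stock (10^6.5–10^7.5 TCID50/100 µL) was mixed 1:1 with twofold compound dilutions made in RPMI-1640 with 2% FBS from a 1 mg/mL HBSS stock; concentrations are final. Mixtures were held 2 h at 37 °C, then diluted 10-fold to stop. Residual titer was measured on Vero monolayers by 10-fold dilutions in quadruplicate wells, scoring CPE daily for 5 days at 37 °C and 5% CO2. Titers were calculated by Reed–Muench as log10 TCID50/0.1 mL, mean of three, against a virus-plus-medium control.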

For data set [6], the system named is Human alphaherpesvirus 1. Kind of data set: Tested for antiviral activity against HSV-1 at a concentration of 25 ug/mL after 2 hr of treatment at 37 degrees C. The class given is functional, herpes simplex virus. Put shortly: as §4
Data set [7] relates to Human alphaherpesvirus 1. Kind of data set: Tested for antiviral activity against HSV-1 at a concentration of 50 ug/mL after 2 hr of treatment at 37 degrees C. The class given is functional, herpes simplex virus. Put shortly:
as §4

Data set [8] relates to Human alphaherpesvirus 1. Put plainly: Tested for antiviral activity against HSV-1 at a concentration of 100 ug/mL after 2 hr of treatment at 37 degrees C. The class given is functional, herpes simplex virus. The essentials: as §4
The nature of data set [9]: as §2. It is filed as ADME. The essentials: as §3
In data set [10] the test system is Human alphaherpesvirus 1. Kind of data set: Tested for antiviral activity against HSV-1 at a concentration of 6.25 ug/mL after 2 hr of treatment at 37 degrees C. The class given is functional, herpes simplex virus. The essentials:
as §4

Data set [11] relates to Enterococcus faecalis. Kind of data set: Minimum concentration required to inhibit enterococcus faecalis ATCC 29212. The class given is functional. The essentials: as §1

What is called MIC is the lowest concentration that inhibits growth of the organism. The low end stands for inhibition by little substance, the high end for a need for much substance. With `CCCCCCCCCCCC(=O)OC[n+]1ccccc1.[Cl-]`, the “Log 1/MIC” value with Staphylococcus aureus [1] was -1.51. The MIC against Pseudomonas aeruginosa was found to be 3200 µg/mL; in the data set with Enterococcus faecalis [2] it was 10 µg/mL; in the data set with Escherichia coli it was 100 µg/mL; in the data set on Staphylococcus aureus [4] it was 50 µg/mL. Besides, the MLC came to 3200 µg/mL with Pseudomonas aeruginosa, 200 µg/mL with Enterococcus faecalis [2], 400 µg/mL in the data set with Escherichia coli and 50 µg/mL in the data set on Staphylococcus aureus [4]. In data set [3], this compound registered a Log t1/2 of 0.31.
On to `CCCCCCCCCCCCCCCC(=O)OCC[N+](CC)(CC)CC.[Br-]`, for which the MIC stood at 250 µg/mL in the data set with Pseudomonas aeruginosa, 8 µg/mL in the data set on Enterococcus faecalis [2], 64 µg/mL with Escherichia coli and 2 µg/mL in the data set on Staphylococcus aureus [4]. For the same compound, the MLC was 250 µg/mL in the data set on Pseudomonas aeruginosa, 16 µg/mL in the data set on Enterococcus faecalis [2], 64 µg/mL in the data set with Escherichia coli and 4 µg/mL with Staphylococcus aureus [4]. The “Log TCID50” value stood at 7 in the data set with Human alphaherpesvirus 1 [5], 6.33 in the data set on Human alphaherpesvirus 1 [6], 5.73 with Human alphaherpesvirus 1 [7] and 0.8 in the data set on Human alphaherpesvirus 1 [8].
Regarding `CCCCCCCCCCCCNC(=O)C[n+]1ccccc1`, the “Log 1/MIC” value in the data set on Staphylococcus aureus [1] was -0.6. For the same compound, the MIC was found to be 125 µg/mL against Pseudomonas aeruginosa, 4 µg/mL in the data set with Enterococcus faecalis [2], 125 µg/mL against Escherichia coli and 4 µg/mL in the data set on Staphylococcus aureus [4]. Further, the MLC in the data set with Pseudomonas aeruginosa is 125 µg/mL; in the data set on Enterococcus faecalis [2] it was 8 µg/mL; with Escherichia coli, 125 µg/mL; in the data set on Staphylococcus aureus [4] it was 4 µg/mL. Also, the “Log TCID50” value with Human alphaherpesvirus 1 [5] is on record as 6.57; with Human alphaherpesvirus 1 [6], 5.4; in the data set with Human alphaherpesvirus 1 [7], 1.5; with Human alphaherpesvirus 1 [8], 1.5. Besides, the “Log t1/2” value in data set [9] amounted to 0.92.
For the compound `CCCCCCCCCCCCCCCCCC(=O)OCC[n+]1ccccc1.[Br-]`, the “Log 1/MIC” value with Staphylococcus aureus [1] came to 0. Moreover, the minimum inhibitory concentration (MIC) against Pseudomonas aeruginosa came out at 250 µg/mL; in the data set with Enterococcus faecalis [2] it was 8 µg/mL; in the data set with Escherichia coli it was 500 µg/mL; against Staphylococcus aureus [4], 1 µg/mL. For the same compound, the MLC in the data set on Pseudomonas aeruginosa stood at 250 µg/mL; in the data set on Enterococcus faecalis [2], 8 µg/mL; with Escherichia coli, 500 µg/mL; in the data set on Staphylococcus aureus [4], 2 µg/mL. The “Log TCID50” value is reported as 6.1 in the data set with Human alphaherpesvirus 1 [5]; 2.9 in the data set on Human alphaherpesvirus 1 [6]; 1.63 in the data set on Human alphaherpesvirus 1 [7]; 6.9 in the data set on Human alphaherpesvirus 1 [10]; 1.3 in the data set on Human alphaherpesvirus 1 [8]. In [9], the “Log t1/2” value is 0.9.
On to `CCCCCCCCCCCC(=O)OCC[N+](CCCC)(CCCC)CCCC`, for which the “Log 1/MIC” value with Staphylococcus aureus [1] is on record as -0.3. Besides, the MIC in the data set on Pseudomonas aeruginosa was 500 µg/mL; in the data set with Enterococcus faecalis [2], 4 µg/mL; in the data set with Escherichia coli, 125 µg/mL; in the data set on Staphylococcus aureus [4] it was 2 µg/mL. The MLC in the data set on Pseudomonas aeruginosa is 1000 µg/mL; in the data set with Enterococcus faecalis [2], 16 µg/mL; in the data set on Escherichia coli it was 125 µg/mL; in the data set on Staphylococcus aureus [4], 8 µg/mL. Also, the “Log TCID50” value worked out at 7 in the data set on Human alphaherpesvirus 1 [5]; 6.63 in the data set with Human alphaherpesvirus 1 [6]; 6 with Human alphaherpesvirus 1 [7]; 7 in the data set on Human alphaherpesvirus 1 [10]; 0.5 with Human alphaherpesvirus 1 [8]. Moreover, in data set [9], the “Log t1/2” value is on record as 0.27.
With `CCCCCCCCCCCCCCCC(=O)OCC[n+]1ccccc1.[Br-]`, in the data set with Staphylococcus aureus [1], the “Log 1/MIC” value worked out at 0. Besides, the MIC against Pseudomonas aeruginosa came to 250 µg/mL; against Escherichia coli, 32 µg/mL; in the data set with Staphylococcus aureus [4], 1 µg/mL; in the data set on Enterococcus faecalis [11], 8 µg/mL. The MLC with Pseudomonas aeruginosa turned out to be 1000 µg/mL; in the data set on Enterococcus faecalis [2], 8 µg/mL; with Escherichia coli, 32 µg/mL; with Staphylococcus aureus [4], 1 µg/mL. Also, in data set [9], the “Log t1/2” value stood at 1.1.
`CCCCCCCCCCCC(=O)OCC[n+]1ccccc1.[Br-]`: the “Log 1/MIC” value with Staphylococcus aureus [1] is reported as -0.9. Also, the MIC against Pseudomonas aeruginosa was 200 µg/mL; in the data set with Enterococcus faecalis [2] it was 2 µg/mL; against Escherichia coli, 25 µg/mL; in the data set with Staphylococcus aureus [4], less than 6.25 µg/mL. Further, the MLC with Pseudomonas aeruginosa was 200 µg/mL; in the data set on Enterococcus faecalis [2] it was 100 µg/mL; in the data set on Escherichia coli, 100 µg/mL; in the data set on Staphylococcus aureus [4], 50 µg/mL. The “Log TCID50” value worked out at 6.8 in the data set with Human alphaherpesvirus 1 [5]; 6.73 in the data set with Human alphaherpesvirus 1 [6]; 6.73 in the data set with Human alphaherpesvirus 1 [7]; 7.03 with Human alphaherpesvirus 1 [10]; 1.63 in the data set with Human alphaherpesvirus 1 [8]. Besides, the Log t1/2 in data set [9] amounted to 0.33.
Consider `CCCCCCOC(=O)C[n+]1ccccc1`, for which, in the data set with Staphylococcus aureus [1], the “Log 1/MIC” value is -4.1. For the same compound, the MIC with Pseudomonas aeruginosa, against Enterococcus faecalis [2], with Escherichia coli and with Staphylococcus aureus [4] was greater than 12800 µg/mL in each case. In addition, the MLC in the data set on Pseudomonas aeruginosa, in the data set on Enterococcus faecalis [2], with Escherichia coli and in the data set on Staphylococcus aureus [4] was greater than 12800 µg/mL each time. Besides, the “Log t1/2” value in data set [9] amounted to 0.15.
As to `CCCCCCCC(=O)OCC[n+]1ccccc1.[Br-]`, the “Log 1/MIC” value in the data set with Staphylococcus aureus [1] was -2.69. Also, the MIC was greater than 2000 µg/mL in the data set with Pseudomonas aeruginosa, greater than 2000 µg/mL in the data set with Enterococcus faecalis [2], 1000 µg/mL in the data set on Escherichia coli and 500 µg/mL in the data set with Staphylococcus aureus [4]. Further, the MLC in the data set on Pseudomonas aeruginosa was greater than 2000 µg/mL; with Enterococcus faecalis [2] it was greater than 2000 µg/mL; with Escherichia coli it was 1000 µg/mL; in the data set with Staphylococcus aureus [4], 500 µg/mL. The “Log t1/2” value in data set [9] was 0.62.
`CCCCCCCCCCCCCCCC(=O)OCCC[n+]1ccccc1`: the “Log 1/MIC” value with Staphylococcus aureus [1] came out at 0.6. Also, the MIC against Pseudomonas aeruginosa is 500 µg/mL; with Enterococcus faecalis [2], 1 µg/mL; against Escherichia coli it was 250 µg/mL; against Staphylococcus aureus [4], less than 0.25 µg/mL. Moreover, the MLC in the data set on Pseudomonas aeruginosa turned out to be 500 µg/mL; in the data set with Enterococcus faecalis [2], 4 µg/mL; with Escherichia coli, 250 µg/mL; with Staphylococcus aureus [4], 1 µg/mL. Further, in data set [9], the “Log t1/2” value amounted to 2.36.
Regarding `CCCCCCCCCCCCCCCCCCNC(=O)C[n+]1ccccc1`, the “Log 1/MIC” value in the data set on Staphylococcus aureus [1] was determined as 0.6. Further, the MIC in the data set with Pseudomonas aeruginosa is 1000 µg/mL; in the data set on Enterococcus faecalis [2], less than 0.25 µg/mL; in the data set with Escherichia coli, 1000 µg/mL; with Staphylococcus aureus [4], less than 0.25 µg/mL. Moreover, the MLC was greater than 2000 µg/mL in the data set with Pseudomonas aeruginosa, 8 µg/mL with Enterococcus faecalis [2], greater than 2000 µg/mL with Escherichia coli and 4 µg/mL with Staphylococcus aureus [4]. Further, in data set [9], the “Log t1/2” value is on record as 0.81.
For `CCCCCCCCCCCCCCCC(=O)NCC[n+]1ccccc1.[Cl-]`, the MIC in the data set with Pseudomonas aeruginosa came to 250 µg/mL; against Enterococcus faecalis [2] it was 7.5 µg/mL; in the data set on Escherichia coli it was 60 µg/mL; against Staphylococcus aureus [4], 2 µg/mL. In addition, the “Log TCID50” value in the data set with Human alphaherpesvirus 1 [5] was found to be 6.07; in the data set on Human alphaherpesvirus 1 [6], 2.9; in the data set with Human alphaherpesvirus 1 [7], 0.9; with Human alphaherpesvirus 1 [10] it was 6.47; in the data set with Human alphaherpesvirus 1 [8] it was 0.8.
